Laboratory results from ChEMBL document CHEMBL4033799, “Stable and Long-Lasting, Novel Bicyclic Peptide Plasma Kallikrein Inhibitors for the Treatment of Diabetic Macular Edema” (J Med Chem, 2018).

Key:
[1] = Half life in mouse plasma at 4 uM measured up to 24 hrs by LC-MS/MS analysis; format: ADME, cell-free
How it was run: (§1)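 Peptide from a 0.16 mM DMSO stock was added to human, rat or mouse plasma (final 4 μM) or to homogenized human vitreous (final 1 μM), with internal standard. Samples were incubated at 37 °C for up to 24 h and extracted with water/acetonitrile/methanol 1:3:3.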

[2] = Half life in rat plasma at 4 uM measured up to 24 hrs by LC-MS/MS analysis; format: ADME, cell-free; how it was run: as §1
[3] = target: Kallikrein-1 (Homo sapiens, UniProt P06870); experiment: Inhibition of recombinant human C-terminal His-tagged KLK1 (1 to 262 residues) expressed in HEK293 cells using fluorogenic PFR-AMC peptide as substrate by fluorescence based assay
How it was run: (§2)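 Human serine proteases were assayed with substrates and conditions set by each supplier's recommendations. Peptides were first screened at 50 μM. Where inhibition was detected, Ki was determined from activity across peptide concentrations using a tight-binding rate equation.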

[4] = target: T1, Cathepsin G (Homo sapiens, UniProt P08311); experiment: Inhibition of recombinant human Cathepsin-G
T1 sequence (P08311 whole entry): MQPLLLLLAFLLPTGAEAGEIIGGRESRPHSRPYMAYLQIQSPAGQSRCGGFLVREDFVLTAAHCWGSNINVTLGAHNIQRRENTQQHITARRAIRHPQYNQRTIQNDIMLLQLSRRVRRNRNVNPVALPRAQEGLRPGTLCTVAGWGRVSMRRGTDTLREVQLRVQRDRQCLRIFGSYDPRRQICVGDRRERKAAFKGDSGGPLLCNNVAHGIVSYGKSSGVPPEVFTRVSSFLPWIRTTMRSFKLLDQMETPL
How it was run: (§3)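 Panel of human serine proteases. Substrates and assay conditions followed each supplier's recommendations. Peptides were first screened at 50 μM. Where inhibition was detectable, hydrolytic activity was measured across a range of peptide concentrations. Ki was obtained by fitting to the tight-binding inhibitor rate equation.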

[5] = target: Coagulation factor X (Homo sapiens, UniProt P00742); experiment: Inhibition of recombinant human C-terminal 10His-tagged factor Xa (24 to 488 residues) expressed in baculovirus derived insect sf21 cells using fluorogenic Mca-RPKPVE-Nval-WRK(Dnp)-NH2 peptide as substrate by fluorescence based assay; how it was run: as §2
[6] = target: Coagulation factor XI (Homo sapiens, UniProt P03951); experiment: Inhibition of human factor 11a using fluorogenic peptide as substrate by fluorescence based assay; how it was run: as §2
[7] = target: Vitamin K-dependent protein C (Homo sapiens, UniProt P04070); experiment: Inhibition of human activated protein C by fluorescence based assay; how it was run: as §2
[8] = target: T2, Suppressor of tumorigenicity 14 protein (Homo sapiens, UniProt Q9Y5Y6); experiment: Inhibition of recombinant human N-terminal 6His-tagged matriptase catalytic domain (596 to 855 residues) expressed in Escherichia coli using fluorogenic Boc-QAR-AMC peptide as substrate after 5 mins by fluorescence based assay; how it was run: as §3
T2 sequence (Q9Y5Y6 whole entry): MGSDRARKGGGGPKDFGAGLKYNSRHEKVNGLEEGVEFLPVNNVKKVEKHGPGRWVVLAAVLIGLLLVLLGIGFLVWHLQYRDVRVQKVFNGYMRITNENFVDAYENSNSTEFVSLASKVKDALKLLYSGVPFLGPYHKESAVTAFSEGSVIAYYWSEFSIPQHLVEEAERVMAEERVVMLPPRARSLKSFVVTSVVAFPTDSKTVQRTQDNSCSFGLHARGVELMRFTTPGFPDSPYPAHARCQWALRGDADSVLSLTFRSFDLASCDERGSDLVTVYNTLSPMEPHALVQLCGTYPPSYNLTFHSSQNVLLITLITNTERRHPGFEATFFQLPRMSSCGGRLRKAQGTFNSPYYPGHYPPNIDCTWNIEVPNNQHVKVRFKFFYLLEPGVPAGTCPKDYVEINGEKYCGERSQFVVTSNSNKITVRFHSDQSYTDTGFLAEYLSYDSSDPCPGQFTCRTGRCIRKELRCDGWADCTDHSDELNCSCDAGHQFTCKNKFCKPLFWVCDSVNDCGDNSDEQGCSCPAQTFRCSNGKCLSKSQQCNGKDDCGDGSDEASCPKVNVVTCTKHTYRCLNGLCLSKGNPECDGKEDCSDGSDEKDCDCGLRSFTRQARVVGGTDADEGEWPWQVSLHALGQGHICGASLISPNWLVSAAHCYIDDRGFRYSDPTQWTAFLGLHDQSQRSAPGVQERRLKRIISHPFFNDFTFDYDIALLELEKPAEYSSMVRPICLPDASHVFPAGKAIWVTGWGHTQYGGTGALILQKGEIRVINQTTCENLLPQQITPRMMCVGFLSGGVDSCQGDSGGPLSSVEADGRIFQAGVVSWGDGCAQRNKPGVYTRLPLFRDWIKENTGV

[9] = target: Granzyme B (Homo sapiens, UniProt P10144); experiment: Inhibition of recombinant human Granzyme B (21 to 247 residues) using […] Ac-IEPD-pNA peptide as substrate […]; how it was run: as §3
[10] = Plasma clearance in Sprague-Dawley rat at 5 mg/kg, iv measured up to 240 mins post dose by LC-MS/MS analysis; format: ADME, organism-based
How it was run: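 Male Sprague-Dawley rats, 2 per group, given 5 mg/kg intravenously. Blood sampled through tail-vein cannulae at 5, 10, 20, 30, 60, 120, 180 and 240 min into EDTA tubes and spun to plasma.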

[11] = target: T3, Coagulation factor VII (Homo sapiens, UniProt P08709); experiment: Inhibition of human factor 7a using fluorogenic peptide as substrate by fluorescence based assay; how it was run: as §2
T3 sequence (P08709 whole entry): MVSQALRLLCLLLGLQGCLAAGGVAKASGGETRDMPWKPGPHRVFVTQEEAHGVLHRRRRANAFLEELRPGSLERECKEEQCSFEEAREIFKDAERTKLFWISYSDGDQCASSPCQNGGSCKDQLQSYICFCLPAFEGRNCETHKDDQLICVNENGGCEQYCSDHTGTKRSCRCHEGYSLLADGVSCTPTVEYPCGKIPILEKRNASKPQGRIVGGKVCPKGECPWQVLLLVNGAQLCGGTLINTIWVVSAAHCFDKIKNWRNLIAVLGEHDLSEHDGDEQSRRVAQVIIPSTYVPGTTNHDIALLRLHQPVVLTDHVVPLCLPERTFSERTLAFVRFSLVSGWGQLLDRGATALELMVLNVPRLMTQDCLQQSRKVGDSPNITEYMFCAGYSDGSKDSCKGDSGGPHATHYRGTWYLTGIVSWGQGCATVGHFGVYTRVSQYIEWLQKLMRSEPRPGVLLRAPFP

Row | half-life at 4 µM [1] | half-life at 4 µM [2] | Ki ([3]; hek293) | Ki [4] | Ki [5] | Ki [6] | Ki [7] | Ki [8] | Ki [9] | clearance [10] | Ki [11] | Ki [3] | SMILES
1 | > 24 h | > 24 h | > 50 µM | > 50 µM | > 50 µM | > 50 µM | > 50 µM | 40 µM | > 50 µM | 8.2 mL/min/kg | > 50 µM | – | CC(=O)N[C@H]1CSCc2cc3cc(c2)CSC[C@H](C(=O)N[C@@H](C)C(=O)N(C)CC(=O)N(C)CC(=O)N(C)CC(=O)N[C@H](CCCNC(=N)N)C(=O)N[C@H](CCCNC(=N)N)C(=O)O)NC(=O)[C@H](CC(C)C)NC(=O)[C@@H]2CCCN2C(=O)[C@H](C)NC(=O)[C@H](CC(=O)O)NC(=O)[C@H](Cc2c[nH]c4ccccc24)NC(=O)[C@@H]2CCCN2C(=O)[C@H](CSC3)NC(=O)[C@H](Cc2c[nH]c3ccccc23)NC(=O)[C@@H]2CCCN2C(=O)[C@H](CC(N)=O)NC(=O)[C@H](Cc2c[nH]c3ccccc23)NC(=O)[C@H]([C@@H](C)O)NC(=O)[C@H](CC(N)=O)NC1=O
2 | > 24 h | > 24 h | > 50 µM | – | – | > 50 µM | > 50 µM | 50 µM | > 50 µM | 6.2 mL/min/kg | > 50 µM | – | CC(=O)N[C@H]1CSCc2cc3cc(c2)CSC[C@H](NC(=O)[C@H](CCCCNC(=N)N)NC(=O)[C@H](Cc2ccc(O)cc2)NC(=O)[C@@H]2CCN2C(=O)[C@H](Cc2ccccc2)NC(=O)[C@H](CO)NC1=O)C(=O)N[C@@H](C)CN[C@@H](Cc1cnc[nH]1)C(=O)N[C@@H](CCC(N)=O)C(=O)N[C@@H](CC(=O)O)C(=O)N[C@@H](CC(C)C)C(=O)N[C@H](C(=O)O)CSC3
3 | – | – | – | > 50 µM | 23 µM | 0.5 µM | > 50 µM | 15 µM | > 50 µM | – | > 50 µM | 50 µM | CC[C@H](C)[C@@H]1NC(=O)[C@H](CC(=O)O)NC(=O)[C@@H]2CCCN2C(=O)[C@H](Cc2ccc(O)cc2)NC(=O)[C@H](Cc2ccc(O)cc2)NC(=O)[C@H](C(C)C)NC(=O)[C@@H]2CSCc3cc(cc(c3)CSC[C@@H](C(=O)N[C@@H](C)C(=O)N(C)CC(=O)N(C)CC(=O)N(C)CC(=O)N[C@H](CCCNC(=N)N)C(=O)N[C@H](CCCNC(=N)N)C(=O)O)NC1=O)CSC[C@H](NC(C)=O)C(=O)N[C@@H](CO)C(=O)N[C@@H](Cc1ccccc1)C(=O)N1CCC1C(=O)N[C@@H](Cc1ccc(O)cc1)C(=O)N[C@@H](CCCCNC(=N)N)C(=O)N2 (stereo partly drawn)
